IC50, MIC and Activity data for 16 compounds are collected here from ChEMBL document CHEMBL4266019, “Discovery and Structure-Activity-Relationship Study of N-Alkyl-5-hydroxypyrimidinone Carboxamides as Novel Antitubercular Agents Targeting Decaprenylphosphoryl-β-d-ribose 2'-Oxidase” (J Med Chem, 2018).

Converted amounts (≈) assume the structure as drawn. The source made the active and inactive calls. The rule behind the calls is not given here.

In experiment [1] the test system is HepG2. Briefly: Cytotoxicity against human HepG2 cells in presence of glucose. It is filed as cell-based. Summed up: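 HepG2 cells tested in DMEM/10% FBS supplemented with glucose.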
Experiment [2] deals with HepG2. The experiment can be described thus: Cytotoxicity against human HepG2 cells in presence of galactose. It is filed as cell-based. Summed up: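 HepG2 cells tested in DMEM/10% FBS containing galactose.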
For experiment [3], the system named is Mycobacterium tuberculosis. The experiment can be described thus: Antitubercular activity against Mycobacterium tuberculosis H37Rv after 7 to 14 days in presence of GAST medium by two fold serial dilution method. Format: functional. The gist of the method:
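MIC in GAST (glycerol/alanine/salts/Tween 80 defined medium), strain H37Rv; screening hits tested as duplicate 12-point MIC determinations with MgCl2 at 0.06, 6 or 60 mM.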

Experiment [4] addresses T1, Decaprenylphosphoryl-beta-D-ribose oxidase (Mycobacterium tuberculosis (strain ATCC 25618 / H37Rv)) (UniProt P9WJF1).
T1 sequence (whole entry): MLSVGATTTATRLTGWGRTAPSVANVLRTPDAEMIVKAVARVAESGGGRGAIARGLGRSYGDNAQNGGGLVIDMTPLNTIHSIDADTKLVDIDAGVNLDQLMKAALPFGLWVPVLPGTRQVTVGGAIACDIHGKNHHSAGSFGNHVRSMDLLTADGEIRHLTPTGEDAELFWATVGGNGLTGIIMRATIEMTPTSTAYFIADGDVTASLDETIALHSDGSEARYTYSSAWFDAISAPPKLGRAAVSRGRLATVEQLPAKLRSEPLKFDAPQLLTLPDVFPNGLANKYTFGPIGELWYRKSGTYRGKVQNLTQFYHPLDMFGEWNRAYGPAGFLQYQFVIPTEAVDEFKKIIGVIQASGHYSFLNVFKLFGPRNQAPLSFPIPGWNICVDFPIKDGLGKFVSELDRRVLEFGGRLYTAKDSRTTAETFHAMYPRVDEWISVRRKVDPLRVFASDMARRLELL
The experiment can be described thus: Inhibition of DprE1 in Mycobacterium tuberculosis H37Rv assessed as bacterial growth inhibition after 4 weeks.

The subject of experiment [5] is Mycobacterium tuberculosis. Briefly: Bactericidal activity against Mycobacterium tuberculosis H37Rv under aerobic condition after 7 days. Format: functional, organism-based. The gist of the method: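 Log-phase H37Rv (OD650 0.2) diluted 1000-fold in 7H9/ADC and exposed to 1×, 5×, 10×, 20× and 50× MIC in duplicate. Sampled at days 1, 2, 4 and 7; CFU counted on 7H11/OADC plates.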

Experiment [6] relates to Mycobacterium tuberculosis. The experiment can be described thus: Bactericidal activity against Mycobacterium tuberculosis H37Rv under anaerobic condition at 1 to 50 fold MIC after 7 days. It is filed as functional, organism-based. Summed up: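 Anaerobic H37Rv from the self-generated oxygen-depletion (Wayne) model exposed to 1×, 5×, 10×, 20× and 50× MIC in an anaerobic chamber for 7 days. CFU counted on 7H11/OADC plates.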

The test system of experiment [7] is Mycobacterium tuberculosis. The experiment can be described thus: Antitubercular activity against Mycobacterium tuberculosis H37Rv assessed as induction of DNA damage by precA-LUX/pradA-LUX reporter-gene assay. It is filed as functional, organism-based. The gist of the method:
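DNA-damage read-out: induction of the recA and radA promoters measured as luminescence in H37Rv precA-LUX and pradA-LUX reporter strains.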

In the case of `COc1c(C(=O)NCc2ccccc2)nc(Cc2ccccc2C(F)(F)F)n(C)c1=O`, the IC50 in the experiment with HepG2 [1] and with HepG2 [2] was > 100 µM throughout.

As to `Cn1c(Cc2ccccc2C(F)(F)F)nc(C(=O)NCC2CCCCC2)c(O)c1=O`, the IC50 with HepG2 [1] and in the experiment on HepG2 [2] was > 100 µM throughout.

On to `Cn1c(Cc2ccccc2C(F)(F)F)nc(C(=O)NCc2ccc3c(c2)OCO3)c(O)c1=O`, for which the half-maximal inhibitory concentration (IC50) with HepG2 [1] and in the experiment on HepG2 [2] was > 100 µM throughout.

For `O=C(NCc1ccccc1)c1nc(Cc2ccccc2C(F)(F)F)[nH]c(=O)c1O`, the IC50 in the experiment with HepG2 [1] and in the experiment on HepG2 [2] was > 100 µM throughout.

`Cn1c(Cc2ccccc2C(F)(F)F)nc(C(=O)NCc2ccc(F)cc2)c(O)c1=O`: the IC50 in the experiment with HepG2 [1] and with HepG2 [2] was > 100 µM each time.

Regarding `Cn1c(Cc2ccccc2C(F)(F)F)nc(C(=O)NCc2ccccc2F)c(O)c1=O`, the concentration for half-maximal inhibition (IC50) in the experiment with HepG2 [1] and with HepG2 [2] was > 100 µM each time.

Regarding `CN(Cc1ccccc1)C(=O)c1nc(Cc2ccccc2C(F)(F)F)n(C)c(=O)c1O`, the IC50 in the experiment with HepG2 [1] and with HepG2 [2] was > 100 µM throughout.

In the case of `Cn1c(Cc2ccccc2C(F)(F)F)nc(C(=O)NCc2cccnc2)c(O)c1=O`, the IC50 in the experiment with HepG2 [1] and in the experiment on HepG2 [2] was > 100 µM each time.

In the case of `Cn1c(Cc2ccccc2C(F)(F)F)nc(C(=O)NCc2ccccn2)c(O)c1=O`, the IC50 in the experiment on HepG2 [1] and in the experiment on HepG2 [2] was > 100 µM each time.

In the case of `Cn1c(Cc2ccccc2)nc(C(=O)NCc2ccccc2)c(O)c1=O`, the IC50 in the experiment on HepG2 [1] and in the experiment with HepG2 [2] was > 100 µM throughout.

For `Cn1c(Cc2ccccc2C(F)(F)F)nc(C(=O)CCc2ccccc2)c(O)c1=O`, the IC50 with HepG2 [1] and with HepG2 [2] was > 100 µM in each case.

Turning to `CC(NC(=O)c1nc(Cc2ccccc2C(F)(F)F)n(C)c(=O)c1O)c1ccccc1` (configuration not stated), the IC50 in the experiment on HepG2 [1] and in the experiment on HepG2 [2] was > 100 µM each time.

For `CCn1c(Cc2ccccc2C(F)(F)F)nc(C(=O)NCc2ccccc2)c(O)c1=O`, the IC50 in the experiment on HepG2 [1] and in the experiment on HepG2 [2] was > 100 µM in each case.

Consider `CC(c1ccccc1C(F)(F)F)c1nc(C(=O)NCc2ccccc2)c(O)c(=O)n1C` (configuration not stated), for which the IC50 in the experiment on HepG2 [1] and in the experiment on HepG2 [2] was > 100 µM throughout.

Turning to `Cn1c(Cc2ccccc2C(F)(F)F)nc(C(=O)Nc2ccccc2)c(O)c1=O`, the IC50 in the experiment with HepG2 [1] and in the experiment on HepG2 [2] was > 100 µM throughout.

With `Cn1c(Cc2ccccc2C(F)(F)F)nc(C(=O)NCc2ccccc2)c(O)c1=O`, the IC50 in the experiment with HepG2 [1] and with HepG2 [2] was > 100 µM in each case. The MIC in experiment [3] was 0.4 to 0.59 µM; in experiment [4], 3.13 µM (≈ 1.31 µg/mL). The Activity entry in experiment [5] is “Dose-dependent effect”. Further, the result in experiment [6] and in experiment [7] was inactive.
